Laboratory results reported in ChEMBL document CHEMBL3813699, “Structure-Activity Relationships of a Diverse Class of Halogenated Phenazines That Targets Persistent, Antibiotic-Tolerant Bacterial Biofilms and Mycobacterium tuberculosis” (J Med Chem, 2016).
In brackets after ≈: the same amount, converted by molar mass.

What was measured:
Staphylococcus aureus [1] = experiment: Antibiofilm activity against methicillin-resistant Staphylococcus aureus isolate 2 assessed as biofilm eradication incubated for 24 hrs by CBD assay; format: functional; settings: for MBC: Staphylococcus aureus, isolate 2, 24 h
In short: (§1)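 Calgary Biofilm Device: pegs inoculated with mid-log culture diluted 1,000-fold in TSB + 0.5% glucose, 24 h 37 °C; washed pegs challenged with 2-fold dilutions 24 h 37 °C; pegs moved to fresh TSBG 24 h; MBEC = lowest concentration leaving no turbidity; 2–6 independent experiments.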

Staphylococcus aureus [2] = experiment: Antibacterial activity against methicillin-resistant Staphylococcus aureus clinical isolate 2 incubated for 16 to 18 hrs by broth microdilution method; format: functional
[3] = tested on: Staphylococcus epidermidis; experiment: Antibacterial activity against Staphylococcus epidermidis ATCC 12228 incubated for 16 to 18 hrs by broth microdilution method; format: functional
Staphylococcus aureus [4] = experiment: Antibacterial activity against methicillin-resistant Staphylococcus aureus BAA-44 incubated for 16 to 18 hrs by broth microdilution method; format: functional
Staphylococcus aureus [5] = experiment: Antibacterial activity against methicillin-resistant Staphylococcus aureus BAA-1707 incubated for 16 to 18 hrs by broth microdilution method; format: functional
[6] = tested on: Staphylococcus epidermidis; experiment: Antibacterial activity against methicillin-resistant Staphylococcus epidermidis ATCC 35984 incubated for 16 to 18 hrs by broth microdilution method; format: functional
Enterococcus faecium [7] = experiment: Antibacterial activity against vancomycin-resistant Enterococcus faecium ATCC 700221 incubated for 16 to 18 hrs by broth microdilution method; format: functional
HeLa = experiment: Cytotoxicity against human HeLa cells after 24 hrs by LDH release assay; format: cell-based
In short: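 HeLa in DMEM + 10% FBS, 37 °C 5% CO2, at 70–80% confluence treated with 25, 50, 100 µM for 24 h; DMSO vehicle; Triton X-100 2% v/v max-LDH control, medium-only negative; supernatant with LDH reaction mix 30 min room temperature, stopped, absorbance 490 nm.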

[8] = Induction of hemolysis in human RBC at 200 uM incubated for 1 hr; format: cell-based, Erythrocyte; settings: red blood cells, read-out: Activity
In short: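 Human RBCs (EDTA), washed three times in Tris-buffered saline pH 7.2; 2% hRBC with compound at final 200 µM, 1 h 37 °C; supernatant OD405; % hemolysis relative to DMSO (0%) and Triton X (100%).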

Staphylococcus aureus [9] = experiment: Antibiofilm activity against methicillin-resistant Staphylococcus aureus BAA-1707 assessed as biofilm eradication incubated for 24 hrs by CBD assay; format: functional; in short: as §1
[10] = tested on: Staphylococcus epidermidis; experiment: Antibacterial activity against methicillin-resistant Staphylococcus epidermidis ATCC 35984 assessed as biofilm eradication incubated for 24 hrs by CBD assay; format: functional; settings: for MBC: Staphylococcus epidermidis, ATCC 35984, 24 h; in short: as §1
Enterococcus faecium [11] = experiment: Antibiofilm activity against […]-resistant Enterococcus faecium ATCC 700221 assessed as biofilm eradication incubated for 24 hrs by CBD assay; format: functional; settings: for MBC: Enterococcus faecium, ATCC 700221, 24 h; in short: as §1

Compound: Oc1c(Cl)cc(I)c2nc3ccccc3nc12
- MBEC (Staphylococcus aureus [1]): 125 µM
- MBC (Staphylococcus aureus [1]): 15.6 µM (≈ 5.56 µg/mL)
- MIC (Staphylococcus aureus [2]): 1.56 µM (≈ 0.556 µg/mL)
- MIC [3]: 1.56 µM (≈ 0.556 µg/mL)
- MIC (Staphylococcus aureus [4]): 1.56 µM (≈ 0.556 µg/mL)
- MIC (Staphylococcus aureus [5]): 1.56 µM (≈ 0.556 µg/mL)
- MIC [6]: 1.56 µM (≈ 0.556 µg/mL)
- MIC (Enterococcus faecium [7]): 6.25 µM (≈ 2.23 µg/mL)
- IC50 (HeLa): > 100 µM
- hemolysis at 1 h, 200 µM [8]: 5.1%

Compound: CCCCCCCCCC(=O)N[C@@H](Cc1c[nH]c2ccccc12)C(=O)N[C@H](CC(N)=O)C(=O)N[C@@H](CC(=O)O)C(=O)N[C@@H]1C(=O)NCC(=O)N[C@@H](CCCN)C(=O)N[C@@H](CC(=O)O)C(=O)N[C@H](C)C(=O)N[C@@H](CC(=O)O)C(=O)NCC(=O)N[C@H](CO)C(=O)N[C@@H]([C@H](C)CC(=O)O)C(=O)N[C@@H](CC(=O)c2ccccc2N)C(=O)O[C@@H]1C [DAPTOMYCIN]
- hemolysis at 1 h, 200 µM [8]: 1.7%

Compound: Oc1c(Br)cc(Br)c2nc3ccc(Br)cc3nc12
- MBEC (Staphylococcus aureus [1]): 25 µM
- MBC (Staphylococcus aureus [1]): 50 µM (≈ 21.6 µg/mL)
- MBEC (Staphylococcus aureus [9]): 12.5 µM
- MBC (Staphylococcus aureus [9]; Staphylococcus aureus, BAA-1707, 24 h): 12.5 µM (≈ 5.41 µg/mL)
- MIC [3]: 3.13 µM (≈ 1.35 µg/mL)
- MIC (Staphylococcus aureus [5]): 0.2 µM (≈ 0.0866 µg/mL)
- MIC [6]: 3.13 µM (≈ 1.35 µg/mL)
- MIC (Enterococcus faecium [7]): 0.78 µM (≈ 0.338 µg/mL)
- hemolysis at 1 h, 200 µM [8]: 2.1%

Compound: C=CCc1cc(Br)c2nc3ccccc3nc2c1O
- MIC (Staphylococcus aureus [2]): > 100 µM
- MIC [3]: > 100 µM
- MIC (Enterococcus faecium [7]): > 100 µM

Compound: Oc1c(I)cc(I)c2nc3ccccc3nc12
- MBEC (Staphylococcus aureus [1]): 93.8 µM
- MBC (Staphylococcus aureus [1]): 31.3 µM (≈ 14 µg/mL)
- MBEC [10]: 23.5 µM
- MBC [10]: 31.3 µM (≈ 14 µg/mL)
- MIC (Staphylococcus aureus [2]): 3.13 µM (≈ 1.4 µg/mL)
- MIC [3]: 1.56 µM (≈ 0.699 µg/mL)
- MIC (Staphylococcus aureus [4]): 3.13 µM (≈ 1.4 µg/mL)
- MIC (Staphylococcus aureus [5]): 3.13 µM (≈ 1.4 µg/mL)
- MIC [6]: 1.17 µM (≈ 0.524 µg/mL)
- MIC (Enterococcus faecium [7]): 6.25 µM (≈ 2.8 µg/mL)
- IC50 (HeLa): > 100 µM
- MBEC (Enterococcus faecium [11]): 15.6 µM
- MBC (Enterococcus faecium [11]): 23.5 µM (≈ 10.5 µg/mL)
- hemolysis at 1 h, 200 µM [8]: ≤ 1%

Compound: COc1cccc2nc3cc(Cl)c(Cl)cc3nc12
- MIC (Staphylococcus aureus [2]): > 100 µM
- MIC [3]: > 100 µM
- MIC [6]: > 100 µM
- MIC (Enterococcus faecium [7]): > 100 µM

Compound: Oc1c(I)cc(I)c2nccnc12
- MBEC (Staphylococcus aureus [1]): >2000 µM
- MBC (Staphylococcus aureus [1]): > 2000 µM
- MBEC [10]: >1000 µM
- MBC [10]: 750 µM (≈ 298 µg/mL)
- MIC (Staphylococcus aureus [2]): 3.13 µM (≈ 1.25 µg/mL)
- MIC [3]: 6.25 µM (≈ 2.49 µg/mL)
- MIC (Staphylococcus aureus [4]): 1.56 µM (≈ 0.621 µg/mL)
- MIC (Staphylococcus aureus [5]): 1.56 µM (≈ 0.621 µg/mL)
- MIC [6]: 3.13 µM (≈ 1.25 µg/mL)
- MIC (Enterococcus faecium [7]): 12.5 µM (≈ 4.97 µg/mL)
- hemolysis at 1 h, 200 µM [8]: ≤ 1%

Compound: C=CCc1cc(Br)c2nc3cc(Br)c(Br)cc3nc2c1O
- MIC (Staphylococcus aureus [2]): > 100 µM
- MIC [3]: > 100 µM
- MIC (Enterococcus faecium [7]): > 100 µM

Compound: Oc1c(Cl)cc(Br)c2nc3ccccc3nc12
- MBEC (Staphylococcus aureus [1]): >1000 µM
- MBC (Staphylococcus aureus [1]): 62.5 µM (≈ 19.3 µg/mL)
- MBEC [10]: 375 µM
- MBC [10]: 31.3 µM (≈ 9.69 µg/mL)
- MIC [3]: 3.13 µM (≈ 0.969 µg/mL)
- MIC (Staphylococcus aureus [4]): 3.13 µM (≈ 0.969 µg/mL)
- MIC [6]: 1.56 µM (≈ 0.483 µg/mL)
- MIC (Enterococcus faecium [7]): 6.25 µM (≈ 1.93 µg/mL)
- IC50 (HeLa): > 100 µM
- MBEC (Enterococcus faecium [11]): 11.7 µM
- MBC (Enterococcus faecium [11]): 11.7 µM (≈ 3.62 µg/mL)
- hemolysis at 1 h, 200 µM [8]: ≤ 1%

Compound: N#CC(C#N)=NNc1cccc(Cl)c1 [CARBONYL CYANIDE M-CHLOROPHENYLHYDRAZONE]
- MBEC (Staphylococcus aureus [1]): 1000 µM
- MBC (Staphylococcus aureus [1]): 31.3 µM (≈ 6.4 µg/mL)
- MBEC [10]: 93.8 µM
- MBC [10]: 31.3 µM (≈ 6.4 µg/mL)
- hemolysis at 1 h, 200 µM [8]: 3.5%

Compound: CC(=O)N[C@@H](CS)C(=O)O [ACETYLCYSTEINE]
- MBEC (Staphylococcus aureus [1]): >2000 µM
- MBC (Staphylococcus aureus [1]): > 2000 µM
- MBEC [10]: >2000 µM
- MBC [10]: > 2000 µM
- MBEC (Enterococcus faecium [11]): >2000 µM
- MBC (Enterococcus faecium [11]): > 2000 µM

Compound: Oc1c(Br)cc(Br)c2nc3cc4ccccc4cc3nc12
- MBEC (Staphylococcus aureus [1]): >200 µM
- MBC (Staphylococcus aureus [1]): 200 µM (≈ 80.8 µg/mL)
- MIC (Staphylococcus aureus [2]): > 100 µM
- MIC [3]: 12.5 µM (≈ 5.05 µg/mL)
- MIC (Staphylococcus aureus [4]): 75 µM (≈ 30.3 µg/mL)
- MIC (Staphylococcus aureus [5]): 50 µM (≈ 20.2 µg/mL)
- hemolysis at 1 h, 200 µM [8]: ≤ 1%

Compound: Cc1nc2c(Br)cc(Br)c(O)c2nc1C
- MBEC (Staphylococcus aureus [1]): 1500 µM
- MBC (Staphylococcus aureus [1]): 125 µM (≈ 41.5 µg/mL)
- MIC [3]: 12.5 µM (≈ 4.15 µg/mL)
- MIC (Staphylococcus aureus [4]): 6.25 µM (≈ 2.07 µg/mL)
- MIC (Enterococcus faecium [7]): 25 µM (≈ 8.3 µg/mL)
- hemolysis at 1 h, 200 µM [8]: ≤ 1%
